Results from ChEMBL document CHEMBL1129668 (J Med Chem, 1996).

Tests used:
[1] = molecular target: Sodium-dependent dopamine transporter (Rattus norvegicus, UniProt P23977); experiment: In vitro binding affinity towards dopamine transporter in rat striatal membranes by […] displacement.; type: cell membranes, Striatum, Membrane
How it was run: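 Crude membranes of rat corpus striatum in Tris-citrate buffer (pH 7.4) with Na+ and Mg2+ (4 mM). Six concentrations, duplicate; computer-fit IC50 converted to Ki via Cheng–Prusoff relation using radioligand K_d.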

[2] = molecular target: Monoamine transporters; serotonin & dopamine (Rattus norvegicus) (UniProt P31652+P23977); experiment: Selectivity for Dopamine and Serotonin transporters; type: protein assay
Sequence of Monoamine transporters; serotonin & dopamine (Rattus norvegicus) (P23977 whole entry, looked up): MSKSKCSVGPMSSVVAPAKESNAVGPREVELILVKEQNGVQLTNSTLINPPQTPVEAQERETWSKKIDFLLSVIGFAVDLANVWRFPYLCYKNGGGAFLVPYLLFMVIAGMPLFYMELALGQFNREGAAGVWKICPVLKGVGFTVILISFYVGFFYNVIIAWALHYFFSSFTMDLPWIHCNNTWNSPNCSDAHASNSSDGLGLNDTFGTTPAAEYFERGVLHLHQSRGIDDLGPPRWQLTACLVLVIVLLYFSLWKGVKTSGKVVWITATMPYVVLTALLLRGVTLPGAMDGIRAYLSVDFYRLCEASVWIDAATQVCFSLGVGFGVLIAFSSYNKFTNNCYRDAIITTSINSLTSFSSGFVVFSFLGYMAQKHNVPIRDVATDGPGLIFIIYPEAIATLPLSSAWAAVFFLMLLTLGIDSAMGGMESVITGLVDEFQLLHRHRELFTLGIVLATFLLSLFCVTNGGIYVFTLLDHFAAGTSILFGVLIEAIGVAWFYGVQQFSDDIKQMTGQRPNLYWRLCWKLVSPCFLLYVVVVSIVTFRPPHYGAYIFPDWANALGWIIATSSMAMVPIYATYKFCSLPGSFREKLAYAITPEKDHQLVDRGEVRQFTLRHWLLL
Sequence of Monoamine transporters; serotonin & dopamine (Rattus norvegicus) (P31652 whole entry, looked up): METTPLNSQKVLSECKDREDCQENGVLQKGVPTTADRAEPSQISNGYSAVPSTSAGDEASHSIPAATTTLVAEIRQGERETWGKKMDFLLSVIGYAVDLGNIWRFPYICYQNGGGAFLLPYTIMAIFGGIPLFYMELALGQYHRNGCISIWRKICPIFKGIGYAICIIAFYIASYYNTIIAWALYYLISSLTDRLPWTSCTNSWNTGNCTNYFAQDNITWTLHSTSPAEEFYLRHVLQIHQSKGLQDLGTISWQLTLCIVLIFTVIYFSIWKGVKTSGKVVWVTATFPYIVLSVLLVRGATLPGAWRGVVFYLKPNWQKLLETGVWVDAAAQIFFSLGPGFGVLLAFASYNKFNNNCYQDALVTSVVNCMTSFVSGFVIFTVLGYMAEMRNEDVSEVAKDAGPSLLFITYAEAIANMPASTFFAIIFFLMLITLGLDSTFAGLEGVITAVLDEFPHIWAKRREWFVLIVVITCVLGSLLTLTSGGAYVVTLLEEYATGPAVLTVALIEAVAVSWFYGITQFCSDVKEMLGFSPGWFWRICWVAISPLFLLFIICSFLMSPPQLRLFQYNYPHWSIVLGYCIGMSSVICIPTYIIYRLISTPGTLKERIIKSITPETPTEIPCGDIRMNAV

[3] = molecular target: Sodium-dependent serotonin transporter (Rattus norvegicus, UniProt P31652); experiment: In vitro binding affinity towards serotonin transporter in rat cerebral cortical homogenates by [3H]paroxetine displacement.
Sequence of Sodium-dependent serotonin transporter (P31652 whole entry): as the sequence (P31652 whole entry, looked up) above

[4] = molecular target: Norepinephrine transporter (Rattus norvegicus, UniProt Q9WTR4); experiment: In vitro binding affinity towards Norepinephrine transporter rat cerebral cortical homogenates by [3H]nisoxetine displacement.
Sequence of Norepinephrine transporter (Q9WTR4 whole entry): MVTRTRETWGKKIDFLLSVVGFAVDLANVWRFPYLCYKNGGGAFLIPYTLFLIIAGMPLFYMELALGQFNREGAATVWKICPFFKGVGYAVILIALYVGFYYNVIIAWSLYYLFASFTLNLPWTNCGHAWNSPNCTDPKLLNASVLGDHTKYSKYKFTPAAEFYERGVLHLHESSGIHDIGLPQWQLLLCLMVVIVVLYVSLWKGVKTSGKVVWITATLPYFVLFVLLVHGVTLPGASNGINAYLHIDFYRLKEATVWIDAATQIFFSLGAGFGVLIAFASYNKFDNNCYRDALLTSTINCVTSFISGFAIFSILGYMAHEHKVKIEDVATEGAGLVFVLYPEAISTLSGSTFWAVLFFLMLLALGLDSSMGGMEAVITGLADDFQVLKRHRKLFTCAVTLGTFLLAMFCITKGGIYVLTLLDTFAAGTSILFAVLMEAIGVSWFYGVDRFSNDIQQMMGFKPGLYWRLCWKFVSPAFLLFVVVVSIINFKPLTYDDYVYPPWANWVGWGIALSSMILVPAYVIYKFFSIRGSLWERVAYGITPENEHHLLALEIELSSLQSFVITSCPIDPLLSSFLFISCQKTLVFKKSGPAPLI
How it was run: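 Crude membrane fraction of rat frontoparietal cerebral cortex in 50 mM Tris-HCl (pH 7.4) with Na+, K+ (5 mM). Typically six concentrations in duplicate; curves computer-fit for IC50, converted to Ki = IC50/(1 + [L]/K_d).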

[5] = molecular target: Monoamine transporters; Norepininephrine & dopamine (Rattus norvegicus) (UniProt P23977+Q9WTR4); experiment: Selectivity for Dopamine and Norepinephrine transporters; type: protein assay

Sequence of Sodium-dependent dopamine transporter (P23977 whole entry): as the sequence (P23977 whole entry, looked up) above

COC(=O)C1C(c2ccc(I)cc2)CC2CCC1N2CCCO (stereo unspecified)
Ki [1]: 5.39 nM
Selectivity [2]: 0.463
Ki [3]: 2.5 nM
Ki [4]: 217 nM
Selectivity [5]: 40.3

COC(=O)C1C(c2ccc(I)cc2)CC2CCC1N2C (stereo unspecified)
Ki [1]: 1.4 nM
Selectivity [2]: 0.32
Ki [4]: 2.8 nM
Selectivity [5]: 2

COC(=O)C1C(c2ccc(I)cc2)CC2CCC1N2C(=O)C(C)C (stereo unspecified)
Ki [1]: 2100 nM
Selectivity [2]: 0.049
Ki [3]: 102 nM
Ki [4]: > 10000 nM
Selectivity [5]: > 4.8

COC(=O)[C@@H]1C2CCC(C[C@@H]1c1ccc(I)cc1)N2CCCN1C(=O)c2ccccc2C1=O (stereo partly specified)
Ki [1]: 9.1 nM
Selectivity [2]: 0.065
Ki [3]: 0.59 nM
Ki [4]: 73.7 nM
Selectivity [5]: 8.1

COC(=O)C1C(c2ccc(I)cc2)CC2CCC1N2CCF (stereo unspecified)
Ki [1]: 4 nM
Selectivity [2]: 0.035
Ki [3]: 0.14 nM
Ki [4]: 93 nM
Selectivity [5]: 23.2

COC(=O)C1C(c2ccc(I)cc2)CC2CCC1N2CCCF (stereo unspecified)
Ki [1]: 3.5 nM
Selectivity [2]: 0.032
Ki [3]: 0.11 nM
Ki [4]: 63 nM
Selectivity [5]: 18

COC(=O)C1C(c2ccc(I)cc2)CC2CCC1N2CCCBr (stereo unspecified)
Ki [1]: 2.56 nM
Selectivity [2]: 0.137
Ki [3]: 0.35 nM
Ki [4]: 164 nM
Selectivity [5]: 64.1

COC(=O)[C@H]1[C@@H](c2ccc(F)cc2)C[C@H]2CC[C@H]1N2C
Ki [3]: 181 nM
Ki [4]: 635 nM

COC(=O)C1C(c2ccc(I)cc2)CC2CCC1N2CC(F)F (stereo unspecified)
Ki [1]: 15.1 nM
Selectivity [2]: 0.636
Ki [3]: 9.6 nM
Ki [4]: > 5000 nM
Selectivity [5]: > 330

COC(=O)C1C(c2ccc(I)cc2)CC2CCC1N2CCCCl (stereo unspecified)
Ki [1]: 3.1 nM
Selectivity [2]: 0.1
Ki [3]: 0.32 nM
Ki [4]: 96 nM
Selectivity [5]: 31

COC(=O)C1C(c2ccc(I)cc2)CC2CCC1N2CC1CC1 (stereo unspecified)
Ki [1]: 4.3 nM
Selectivity [2]: 0.302
Ki [3]: 1.3 nM
Ki [4]: 198 nM
Selectivity [5]: 45.6

CC(C)OC(=O)C1C(c2ccc(I)cc2)CC2CCC1N2CCF (stereo unspecified)
Ki [1]: 4.4 nM
Selectivity [2]: 4.9
Ki [3]: 21.7 nM
Ki [4]: > 10000 nM
Selectivity [5]: > 2300

COC(=O)C1C(c2ccc(I)cc2)CC2CCC1N2CCCOS(C)(=O)=O (stereo unspecified)
Ki [1]: 36.3 nM
Selectivity [2]: 0.477
Ki [3]: 17.3 nM
Ki [4]: 5000 nM
Selectivity [5]: 138

COC(=O)C1C(c2ccc(I)cc2)CC2CCC1N2CC(OC)OC (stereo unspecified)
Ki [1]: 6.8 nM
Selectivity [2]: 0.249
Ki [3]: 1.69 nM
Ki [4]: 110 nM
Selectivity [5]: 16.2

COC(=O)CN1C2CCC1C(C(=O)OC)C(c1ccc(I)cc1)C2 (stereo unspecified)
Ki [1]: 11.9 nM
Selectivity [2]: 0.068
Ki [3]: 0.81 nM
Ki [4]: 29.1 nM
Selectivity [5]: 2.5

COC(=O)C1C(c2ccc(I)cc2)CC2CCC1N2CCCI (stereo unspecified)
Ki [1]: 38.9 nM
Selectivity [2]: 0.227
Ki [3]: 8.84 nM
Ki [4]: 5000 nM
Selectivity [5]: 129

COC(=O)[C@@H]1C2CCC(C[C@@H]1c1ccc(I)cc1)N2CC(=O)N(C)C (stereo partly specified)
Ki [1]: 12.2 nM
Selectivity [2]: 0.524
Ki [3]: 6.4 nM
Ki [4]: 522 nM
Selectivity [5]: 42.8

CC(C)OC(=O)C1C(c2ccc(I)cc2)CC2CCC1N2CCCF (stereo unspecified)
Ki [1]: 1.2 nM
Selectivity [2]: 40.6
Ki [3]: 48.7 nM
Ki [4]: 10000 nM
Selectivity [5]: 8300
